Usually Ki stands for the dissociation constant of the complex between target and ligand, obtained from inhibition or displacement.

The values that follow come from ChEMBL document CHEMBL1148511, “Novel 5-azaindole factor VIIa inhibitors” (Bioorg Med Chem Lett, 2006).

For experiment [1], the target named is Coagulation factor VII/tissue factor (Homo sapiens) (UniProt P08709+P13726). The experiment can be described thus: Selectivity for F7a/TF over trypsin. The format is protein-complex assay. The gist of the method:
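Trypsin (10 nM) was tested without CaCl2, using Tosyl-Gly-Pro-Lys-pNA at Km. Readout was kinetic A405, and Ki was fitted with the Morrison tight-binding equation.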

Experiment [2] deals with Thrombin and coagulation factor VII (Homo sapiens) (UniProt P00734+P08709). Description: Selectivity for F7a/TF over F2a. The format is protein assay. The gist of the method: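 FVIIa (7 nM) with soluble tissue factor (11 nM) was run in 1.5 mM EDTA. Thrombin (12.7 nM) was run in 1 mM EDTA with Tosyl-Gly-Pro-Lys-pNA at Km. Hydrolysis was followed at 405 nm, and apparent Ki came from a Morrison equation fit.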

The target in experiment [3] is Coagulation factor VII and X (Homo sapiens) (UniProt P00742+P08709). The experiment can be described thus: Selectivity for F7a/TF over F10a. It is filed as protein assay. The gist of the method:
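Reactions were started with pNA substrate at Km and read as A405 over time. Ki was fitted with the Morrison tight-binding equation.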

A further experiment has as its target T1, Coagulation factor VII (Homo sapiens, UniProt P08709).
T1 sequence (P08709 whole entry): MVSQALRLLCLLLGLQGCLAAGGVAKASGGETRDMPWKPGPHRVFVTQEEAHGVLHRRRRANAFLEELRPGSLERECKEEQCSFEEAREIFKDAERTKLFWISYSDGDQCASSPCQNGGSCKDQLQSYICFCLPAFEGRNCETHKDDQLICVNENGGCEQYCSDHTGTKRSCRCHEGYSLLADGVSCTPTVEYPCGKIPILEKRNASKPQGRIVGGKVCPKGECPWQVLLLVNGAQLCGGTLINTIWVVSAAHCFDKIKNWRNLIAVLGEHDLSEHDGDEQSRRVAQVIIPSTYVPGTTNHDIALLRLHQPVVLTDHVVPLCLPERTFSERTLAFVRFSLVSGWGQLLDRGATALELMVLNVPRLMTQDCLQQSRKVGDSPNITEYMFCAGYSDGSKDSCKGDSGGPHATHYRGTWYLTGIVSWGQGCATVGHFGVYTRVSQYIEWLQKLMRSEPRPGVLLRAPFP
Description: Binding affinity to F7a/TF complex. The format is protein-complex assay.

Experiment [4] is described as follows: Binding affinity to trypsin. Further details: species or system Homo sapiens.
A further experiment concerns the target Coagulation factor X (Homo sapiens, UniProt P00742). The experiment can be described thus: Binding affinity to F10a.
The next experiment deals with Prothrombin (Homo sapiens, UniProt P00734). Description: Binding affinity to F2a.

Sequence of Coagulation factor X (P00742 41-179 limits assumed): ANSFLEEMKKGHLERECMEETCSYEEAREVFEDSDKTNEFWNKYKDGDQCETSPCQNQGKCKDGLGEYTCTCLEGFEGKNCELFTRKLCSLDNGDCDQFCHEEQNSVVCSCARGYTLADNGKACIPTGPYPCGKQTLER
Sequence of Coagulation factor X (P00742 235-488 limits assumed): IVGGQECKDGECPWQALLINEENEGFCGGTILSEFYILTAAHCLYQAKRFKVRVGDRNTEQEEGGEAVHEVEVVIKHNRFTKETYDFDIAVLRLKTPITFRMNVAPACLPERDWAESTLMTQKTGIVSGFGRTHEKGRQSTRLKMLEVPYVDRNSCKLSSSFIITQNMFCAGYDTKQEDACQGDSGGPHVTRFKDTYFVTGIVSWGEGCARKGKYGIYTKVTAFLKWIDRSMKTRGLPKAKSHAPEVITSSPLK

Turning to `O=C(NCc1cccc(-c2cccc(-c3cc4c[nH]ccc-4n3)c2O)c1)Nc1ccccc1Cl`, the Ratio Ki in experiment [1], in experiment [2] and in experiment [3] was 2630 throughout.
For `O=C(NCc1cccc(-c2cccc(-c3cc4c[nH]ccc-4n3)c2O)c1)Nc1ccccc1`, the values for the Ratio Ki in experiment [1], in experiment [2] and in experiment [3] were 2030, 2110 and 1010, respectively. In addition, the affinity on Coagulation factor VII, expressed as Ki, was 61.5 nM.
With `COc1ccccc1NC(=O)NCc1cccc(-c2cccc(-c3cc4c[nH]ccc-4n3)c2O)c1`, the Ratio Ki in experiment [1] amounted to 3190; in experiment [2] it was 3190; in experiment [3], 1720. In addition, on Coagulation factor VII, the inhibition constant Ki stood at 47 nM.
Consider `O=C(NCc1cccc(-c2cccc(-c3cc4c[nH]ccc-4n3)c2O)c1)C(CO)c1ccccc1` (configuration not stated), for which the Ratio Ki in experiment [1] amounted to 57; in experiment [2], 470; in experiment [3], 136. The same compound returned a Ki on Coagulation factor VII of 220 nM.
With `O=C(NCc1cccc(-c2cccc(-c3cc4c[nH]ccc-4n3)c2O)c1)Nc1c(F)cccc1F`, the Ratio Ki in experiment [1] is 2180; in experiment [2] it was 3940; in experiment [3], 2700. At Coagulation factor VII, the inhibition constant Ki amounted to 33 nM.
Take `O=C(NCc1cccc(-c2cccc(-c3cc4c[nH]ccc-4n3)c2O)c1)Nc1ccc(C(=O)O)cc1`: the Ratio Ki in experiment [1] is 1100; in experiment [2], 2240; in experiment [3], 966. This compound showed an inhibitory constant (Ki) on Coagulation factor VII of 58 nM.
`O=C(NCCc1cccs1)NCc1cccc(-c2cccc(-c3cc4c[nH]ccc-4n3)c2O)c1`: the Ratio Ki in experiment [1] was 120; in experiment [2], 169; in experiment [3] it was 429.
`O=C(NCc1cccc(-c2cccc(-c3cc4c[nH]ccc-4n3)c2O)c1)N1CCCC1`: the Ratio Ki in experiment [1] turned out to be 9; in experiment [2] it was 5; in experiment [3] it was 3. At Coagulation factor VII, this compound returned an inhibition constant Ki of 17000 nM.
Compound `N=C(N)c1ccc2[nH]c(-c3cccc(-c4cc(CNC(N)=O)ccc4O)c3O)nc2c1` showed a Ki in experiment [4] of 3600 nM. This counts as single-digit micromolar.
Turning to `O=C(NCc1cccc(-c2cccc(-c3cc4c[nH]ccc-4n3)c2O)c1)C(O)c1ccccc1` (configuration not stated), the values for the Ratio Ki in experiment [1], in experiment [2] and in experiment [3] were 57, 68 and 80, respectively. At Coagulation factor VII, this compound had a Ki of 850 nM.
The matching figures for `CN1CCN(C(=O)NCc2cccc(-c3cccc(-c4cc5c[nH]ccc-5n4)c3O)c2)CC1`: 1, 1, 1 and 130000 nM.
The corresponding values for `O=C(Cc1c(F)cccc1F)NCc1cccc(-c2cccc(-c3cc4c[nH]ccc-4n3)c2O)c1` are 16, 16, 10 and 9500 nM.
`O=C(NCc1cccc(-c2cccc(-c3cc4c[nH]ccc-4n3)c2O)c1)Nc1ccc(F)c(F)c1`: the Ratio Ki in experiment [1], in experiment [2] and in experiment [3] was 455 throughout. The compound further registered an inhibition constant Ki on Coagulation factor VII of 330 nM.
`O=C(NCc1cccc(-c2cccc(-c3cc4c[nH]ccc-4n3)c2O)c1)Nc1ccccn1`: the Ratio Ki in experiment [1] came to 56; in experiment [2], 56; in experiment [3] it was 67. Also, on Coagulation factor VII, the Ki is 2700 nM.
`O=C(NCc1cccc(-c2cccc(-c3cc4c[nH]ccc-4n3)c2O)c1)Nc1ccsc1`: the Ratio Ki was 1150 in experiment [1], 769 in experiment [2] and 623 in experiment [3].
Regarding `O=C(NCc1cccc(-c2cccc(-c3cc4c[nH]ccc-4n3)c2O)c1)C(CO)c1cccnc1` (configuration not stated), the results for the Ratio Ki in experiment [1], in experiment [2] and in experiment [3] were 34, 107 and 149, respectively. The same compound came in with an inhibitory constant (Ki) on Coagulation factor VII of 610 nM.
The matching figures for `O=C(NCc1cccc(-c2cccc(-c3cc4c[nH]ccc-4n3)c2O)c1)Nc1ccc(F)cc1`: 1360, 1360, 382 and 110 nM.
For the compound `O=C(NCCc1ccccc1)NCc1cccc(-c2cccc(-c3cc4c[nH]ccc-4n3)c2O)c1`, the values for the Ratio Ki in experiment [1], in experiment [2] and in experiment [3] were 96, 174 and 417, respectively. Further, the Ki at Coagulation factor VII was 270 nM.
The corresponding values for `O=C(NCc1cccc(-c2cccc(-c3cc4c[nH]ccc-4n3)c2O)c1)Nc1ccc(F)cc1F` are 1500, 1200, 1700 and 100 nM.
For the compound `CC(=O)c1cccc(NC(=O)NCc2cccc(-c3cccc(-c4cc5c[nH]ccc-5n4)c3O)c2)c1`, the Ratio Ki in experiment [1] was 2170; in experiment [2], 2000; in experiment [3] it was 2170. The Ki on Coagulation factor VII came to 60 nM.
Consider `O=C(NCc1cccc(-c2cccc(-c3cc4c[nH]ccc-4n3)c2O)c1)Nc1cc(F)cc(F)c1`, for which the Ratio Ki in experiment [1], in experiment [2] and in experiment [3] was 181 throughout. The inhibition constant Ki on Coagulation factor VII was determined as 830 nM.
Take `CC(=O)c1ccc(NC(=O)NCc2cccc(-c3cccc(-c4cc5c[nH]ccc-5n4)c3O)c2)cc1`: the Ratio Ki in experiment [1] was 495; in experiment [2] it was 305; in experiment [3] it was 789.
With `O=C(NCc1cccc(-c2cccc(-c3cc4c[nH]ccc-4n3)c2O)c1)Nc1ccccc1F`, the Ratio Ki in experiment [1] came to 2630; in experiment [2], 2460; in experiment [3] it was 1930. For the same compound, the inhibitory constant (Ki) at Coagulation factor VII was 57 nM.
Take `O=C(NCc1cccc(-c2cccc(-c3cc4c[nH]ccc-4n3)c2O)c1)Nc1cccc(F)c1`: the Ratio Ki in experiment [1] worked out at 1150; in experiment [2], 1150; in experiment [3], 923. Further, the Ki on Coagulation factor VII came out at 130 nM.
Turning to `CCCCCNC(=O)NCc1cccc(-c2cccc(-c3cc4c[nH]ccc-4n3)c2O)c1`, the Ratio Ki in experiment [1] was found to be 181; in experiment [2], 343; in experiment [3], 388. The compound also gave a Ki at Coagulation factor VII of 335 nM.
With `O=C(NCc1cccc(-c2cccc(-c3cc4c[nH]ccc-4n3)c2O)c1)Nc1cccs1`, the Ratio Ki in experiment [1] amounted to 538; in experiment [2], 938; in experiment [3], 600.
As to `O=C(Cc1ccccc1)NCc1cccc(-c2cccc(-c3cc4c[nH]ccc-4n3)c2O)c1`, the Ratio Ki in experiment [1] came out at 26; in experiment [2], 24; in experiment [3], 46.
For the compound `O=C(NCc1cccc(-c2cccc(-c3cc4c[nH]ccc-4n3)c2O)c1)Nc1cccnc1`, the Ratio Ki is 935 in experiment [1], 968 in experiment [2] and 635 in experiment [3]. This compound returned an inhibition constant (Ki) at Coagulation factor VII of 155 nM.
As to `O=C(NCc1cccc(-c2cccc(-c3cc4c[nH]ccc-4n3)c2O)c1)N(O)Cc1ccccc1`, the Ratio Ki was found to be 375 in experiment [1], 750 in experiment [2] and 653 in experiment [3]. For the same compound, at Coagulation factor VII, the inhibition constant Ki turned out to be 72 nM.
`NC(=O)NCc1cccc(-c2cccc(-c3cc4c[nH]ccc-4n3)c2O)c1`: the Ki is 125000 nM on Coagulation factor X, 46500 nM in experiment [4] and 71500 nM at Prothrombin.
On to `COc1ccc(NC(=O)NCc2cccc(-c3cccc(-c4cc5c[nH]ccc-5n4)c3O)c2)c(OC)c1`, for which the Ratio Ki in experiment [1] worked out at 5000; in experiment [2] it was 3180; in experiment [3] it was 2640. Also, affinity at Coagulation factor VII was put at a Ki of 28 nM.
For the compound `COc1ccc(NC(=O)NCc2cccc(-c3cccc(-c4cc5c[nH]ccc-5n4)c3O)c2)cc1`, the Ratio Ki in experiment [1] was 1590; in experiment [2], 1020; in experiment [3], 705. At Coagulation factor VII, affinity was put at a Ki of 88 nM.
For `COc1cccc(NC(=O)NCc2cccc(-c3cccc(-c4cc5c[nH]ccc-5n4)c3O)c2)c1`, the Ratio Ki in experiment [1] came to 1500; in experiment [2], 1500; in experiment [3] it was 1600. This compound came in with a Ki on Coagulation factor VII of 100 nM.
